Ecoli WT expand: growth inhibitors of wild-type E. coli, primary screen, strain BW25113, expanded library, OD600 | AID 710, 2007 | OD600 absorbance | 0.15% of 98,000 active | growth inhibition, % at 100 µM;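 active = growth inhibition above about 50% at one test dose, limit read from the data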;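 note: growth measured after 20 h incubation at 37 °C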
PostGolgi ctrl: growth inhibition of yeast control strain, primary screen, counter-screen for post-Golgi transport modulator project. efflux-deficient yeast background strain, growth absorbance A615, 16 h. inhibition, % at 10 µM. 5% of 98,000 active
Ecoli tolC: growth inhibitors of E. coli tolC mutant, primary screen, strain BW25113 ΔtolC::kan, 384-well; OD615; growth inhibition, % at 10 µM (by protocol); 2.2% of 65,000 active; AID 573, 2007;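 active = growth inhibition at or above a cutoff equal to the mean over every tested compound plus 3 SD, cut at about 60% in these data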;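 note: growth measured after 20 h incubation at 37 °C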
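Material: E. coli BW25113 ΔtolC::kan, tolC deletion mutant strain. Measure: percent growth inhibition. Schedule: 37 °C, 20 h exposure. Doses: single-point testing at 10 µM. Signal: A615 absorbance measurement. Buffer or medium: kanamycin-containing LB broth (50 µg/mL).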
PostGolgi yeast: phenotypic screen on post-Golgi transport, primary screen; 0.9% of 98,000 active; inhibition, % at 10 µM; AID 739, 2007; post-Golgi transport phenotypic cell assay;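 note: yeast cells grown in 1536-well plates; yeast grown about 18 h at 30C before absorbance read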
HePTP inhibitor: inhibitors of human HePTP phosphatase, primary screen, biochemical, absorbance, leukemia target; Tyrosine-protein phosphatase non-receptor type 7 (Homo sapiens), P35236; recombinant HePTP phosphatase activity, OD absorbance; inhibition, % at 20 µM; 0.64% of 110,000 active; AID 521, 2006; in the data active = inhibition above about 50%;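 note: plate controls were vehicle for no effect and reference inhibitor for full effect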
PLAP act: PLAP enzyme activators, biochemical, luminescence, HTS; Alkaline phosphatase, placental type (Homo sapiens), P05187; purified PLAP enzyme, luminescent substrate read-out; hits give high values; activation fold at 20 µM; 1.2% of 96,000 active; AID 696, 2007; in the data active = activation fold above about 2
Target sequence (P05187 whole entry, looked up): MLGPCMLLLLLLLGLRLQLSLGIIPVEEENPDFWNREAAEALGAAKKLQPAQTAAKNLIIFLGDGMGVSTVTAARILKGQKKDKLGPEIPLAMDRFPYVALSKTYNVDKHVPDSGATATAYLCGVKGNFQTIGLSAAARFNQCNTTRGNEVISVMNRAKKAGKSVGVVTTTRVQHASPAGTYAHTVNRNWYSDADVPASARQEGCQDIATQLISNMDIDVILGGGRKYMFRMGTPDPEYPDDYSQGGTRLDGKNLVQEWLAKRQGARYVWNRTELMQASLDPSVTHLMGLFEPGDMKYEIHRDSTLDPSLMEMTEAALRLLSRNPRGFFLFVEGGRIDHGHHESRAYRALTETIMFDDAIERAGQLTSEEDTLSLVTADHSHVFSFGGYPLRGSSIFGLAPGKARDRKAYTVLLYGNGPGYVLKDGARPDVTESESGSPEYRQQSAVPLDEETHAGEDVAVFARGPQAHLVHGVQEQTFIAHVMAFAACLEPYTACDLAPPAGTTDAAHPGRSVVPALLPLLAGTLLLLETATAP
An asterisk follows results filed as active; . = not tested or not shown. This is a sample that favours compounds with a hit; in the whole collection about 5.4% have one here. Cut-off read from the data, not from the text of the source, unless noted: active = inhibition above about 30%; inactive = the rest.

SMILES	Ecoli WT expand	PostGolgi ctrl	Ecoli tolC	PostGolgi yeast	HePTP inhibitor	PLAP act
Cc1cc(C)c(C#N)c(SCS(=O)Cc2ccccc2)n1 (stereo not given)	5.0	-0.6	54.7	-2.3	-2.3	1
Nc1nc(SCc2nc3scc(-c4cccs4)c3c(=O)[nH]2)n[nH]1	1.0	0.1	8.1	8.2	-4.2	2.5*
Cn1c(C(=O)N2CCN(c3ccccc3F)CC2)cc2c(=O)n(C)c3ccccc3c21	.	.	-5.7	.	7.4	.
COc1ccccc1NC(=O)CN1CCC(C(=O)c2ccc(F)cc2)CC1	5.0	32.4*	.	-5.3	.	1.2
COc1ccc(S(=O)(=O)Nc2cc3c(C(C)=O)c(C)oc3c3ccccc23)cc1	6.0	65.3*	.	4.0	-3.0	2*
Cc1ccc(C)c(S(=O)(=O)NC(C)C(=O)Nc2ccc(-c3nc4ccccc4s3)cc2)c1 (stereo not given)	-6.0	32.9*	.	-4.2	.	0.9
CC(C)(C)c1ccc(-c2nnc(SCCN3C(=O)c4ccccc4C3=O)o2)cc1	-5.0	33.4*	.	-3.0	.	1.2
CC1CCN(C(=O)Cn2c(=O)n(CCc3ccccc3)c(=O)c3ccccc32)CC1	-3.0	43.4*	0.0	20.9	3.6	0.8
Cc1ccc(S(=O)(=O)NC(CC(C)C)C(=O)Nc2nccs2)cc1 (stereo not given)	-1.0	8.3	.	-7.2	.	2.2*
CCCCOn1c(C)c(C(=O)OCC)c2c3nonc3ccc21	.	.	66.0*	.	-5.1	.
COC(=O)c1ccc(C(=O)OC)c(NC(=O)CSc2cccc[n+]2[O-])c1	50.0*	1.8	.	8.0	.	1
CCOc1ccc(C(=O)Nc2cc(C(=O)O)cc(C(=O)O)c2)cc1	.	.	.	.	-6.7	.
Cc1ccc2c(nc3s/c(=C/c4cc5c(cc4Br)OCO5)c(=O)n32)c1C	.	.	.	.	5.4	.
N#CC1=C(N)Oc2cc3c(cc2C1c1ccc(Cl)cc1)OCO3 (stereo not given)	-9.0	30.0*	7.7	-3.8	5.2	0.8
COn1c2c(c3c4no[n+]([O-])c4ccc31)CCCC2	2.0	14.5	.	-1.0	.	1
CCOC(=O)CCC(NC(=O)c1ccc(Cl)cc1)C(=O)OCC (stereo not given)	.	.	.	.	-11.6	.
COc1cc(/C=C2/SC(=S)NC2=O)cc(Cl)c1OCc1cccc2ccccc12	.	.	.	.	101.9*	.
Cc1ccc(-n2c(-c3ccc(Br)cc3)c[n+]3c2CCc2ccc4cccnc4c2-3)cc1	78.0*	49.6*	.	10.9	.	0.9
O=C(Nc1cccc2cccnc12)c1cccc2ccccc12	-9.0	36.5*	.	-3.8	.	0.8
Cc1nc(SCc2nc3ccccc3[nH]2)c2oc3ccccc3c2n1	-14.0	37.6*	41.9	3.5	-10.9	1.1
Cc1[nH]c(=O)[nH]c(=O)c1S(=O)(=O)NCC12CC3CC(CC(C3)C1)C2	4.0	43.4*	-4.3	-1.8	9.7	0.8
Cc1ccc(Cl)cc1N1CCN(C(=O)c2cc3c(=O)n(C)c4ccccc4c3n2C)CC1	-3.0	44.7*	16.9	-7.5	13.3	1.6
S=c1[nH]nc(-c2ccncc2)n1Cc1ccco1	7.0	8.7	5.4	16.4	12.4	1
COc1ccc(OCCOCCOc2ccc(OC)cc2)cc1	.	.	.	.	8.6	.
O=C(Nc1ccccc1Cl)c1ccccc1C(F)(F)F	.	.	.	.	103.5*	.
SMILES	Ecoli WT expand	PostGolgi ctrl	Ecoli tolC	PostGolgi yeast	HePTP inhibitor	PLAP act
Cc1c(NC2=C(Cl)C(=O)c3c(Cl)c(Cl)c(Cl)c(Cl)c32)c(=O)n(-c2ccccc2)n1C	.	.	.	.	13.2	.
Cc1ccc2nc(NC(=O)CCCc3nc4ccccc4s3)sc2c1	-4.0	45.2*	.	-2.7	.	0.8
COc1ccc(/C(O)=C2/C(=O)C(=O)N(CCCCCC(=O)O)C2c2ccc3c(c2)OCO3)cc1 (stereo not given)	.	.	.	.	1.9	.
CCN(CC)C(=O)c1sc(NC(=O)c2cc(Cl)ccc2Cl)c(C#N)c1C	.	.	.	.	103.6*	.
O=C(CN1CCC(Cc2ccccc2)CC1)NC(=O)NCc1ccco1	8.0	22.0	6.7	5.2	2.6	1.3
COCCCNC(=O)/C(=C\C=C\c1ccccc1)NC(=O)c1ccccc1	.	.	.	.	6.2	.
Fc1ccc(Cn2cc(/C=N/n3cnnc3)c3ccccc32)cc1	.	.	.	.	-4.2	.
Cc1nn(Cc2ccccc2)c(C)c1NC(=O)c1cc(-c2ccco2)on1	-8.0	4.2	-0.2	-0.8	6.7	.
Cc1ccc(N(CC(O)Cn2c3ccccc3c3ccccc32)S(C)(=O)=O)cc1 (stereo not given)	-17.0	51.0*	.	18.3	-2.5	1.5
Cc1onc(-c2ccccc2Cl)c1C(=O)N1CCN(c2cccc(Cl)c2)CC1	4.0	-7.1	9.0	20.0	6.3	1.2
CC(C)CNc1cc(=O)n(C)c(=O)n1C	9.0	47.9*	-15.4	6.4	4.5	0.8
CCOC(=O)c1ccc(N2C(=O)c3n[nH]c(C)c3C2c2ccccn2)cc1 (stereo not given)	8.0	13.4	5.5	-3.7	7.5	2.5*
CCCC(=O)Nc1nnc(-c2ccc(Cl)s2)o1	10.0	13.2	5.3	6.4	-8.7	0.8
O=C(NC1CCCC1)c1sc(=S)n2c1[nH]c(=O)c1ccccc12	1.0	51.2*	100.0*	3.9	-4.4	1.1
O=C(COc1ccccc1)NNc1c2ccccc2nc2ccccc12	4.0	43.9*	.	-4.3	-15.7	0.7
COc1ccc(N2C(=O)C3CCCN3C2c2ccc(C)o2)cc1Cl (stereo not given)	5.0	14.9	-5.8	-3.8	2.8	1.1
COc1ccc(N2C(=O)CC(N3CCN(C(c4ccccc4)c4ccc(Cl)cc4)CC3)C2=O)cc1 (stereo not given)	.	.	.	.	104.7*	.
O=[N+]([O-])c1cc2c(cc1/C=N/Nc1nc3nonc3nc1Nc1ccc(F)cc1)OCO2	.	.	.	.	-19.5	.
Cc1cc2ncc(-c3ccc(Cl)cc3)c(N)n2n1	20.0	13.8	17.1	-3.8	15.2	2*
CCOC(=O)COc1ccc2oc(C)c(C(=O)OC(C)C)c2c1	.	.	.	.	2.2	.
Cc1cc(C(=O)OCC(=O)N2CCN(C(=O)c3ccco3)CC2)c(C)n1-c1ccc(F)cc1	2.0	6.7	6.6	-5.7	10.2	1.5
Cc1cccc(N2CCN(C(=O)Cc3cn(C)c4ccccc34)CC2)c1C	-9.0	43.5*	.	7.7	.	1.7
CC(C)N1CCC2(CC1)N=C(c1ccc3c(c1)OCO3)CC(c1cc(Cl)ccc1O)N2 (stereo not given)	29.0	50.1*	100.0*	15.0	12.8	1.2
O=C(c1ccc(F)cc1)N1CCN(c2ccc(F)cc2)CC1	.	.	.	.	12.7	.
CCN1CCN(C(=S)Nc2ccc([N+](=O)[O-])cc2)CC1	18.0	8.3	.	-2.3	.	0.9
COc1ccc(/C(C)=N\NC(=O)COc2cccc(Cl)c2)cc1OC	.	.	.	.	10.3	.
COc1c(-c2cc(-c3ccccc3)n[nH]2)c(O)c(OC)c2occc12	.	.	.	.	-12.7	.

Screening data deposited in PubChem BioAssay by several laboratories.
